Measurements as given in ChEMBL document CHEMBL4043279 (Bioorg Med Chem Lett, 2017).
Calls of active or inactive are those of the source. The rule behind the calls is not given here.

Assays:
PC-3 = assay: Antiproliferative activity against human PC3 cells treated for 24 hrs measured after 72 hrs by MTT assay; format: functional, cell-based
HepG2 = assay: Antiproliferative activity against human HepG2 cells treated for 24 hrs measured after 72 hrs by MTT assay; format: functional, cell-based
THP-1 = assay: Antiproliferative activity against human THP1 cells treated for 24 hrs measured after 72 hrs by MTT assay; format: functional, cell-based
HL-60 [1] = assay: Antiproliferative activity against human HL60 cells treated for 24 hrs measured after 72 hrs by MTT assay; format: functional, cell-based
PBMC = assay: Antiproliferative activity against human PBMC treated for 24 hrs measured after 72 hrs by MTT assay; format: cell-based
HL-60 [2] = assay: Cell cycle arrest in human HL60 cells assessed as accumulation at G1-phase at 0.25 uM after 48 hrs by propidium iodide staining based flow cytometry (reference value: 63.21%); format: functional
HL-60 [3] = assay: Cell cycle arrest in human HL60 cells assessed as accumulation at S-phase at 0.25 uM after 48 hrs by propidium iodide staining based flow cytometry (reference value: 25.19%); format: functional
HL-60 [4] = assay: Cell cycle arrest in human HL60 cells assessed as accumulation at G2-phase at 0.25 uM after 48 hrs by propidium iodide staining based flow cytometry (reference value: 11.61%); format: functional
HL-60 [5] = assay: Cell cycle arrest in human HL60 cells assessed as accumulation at G1-phase at 0.5 uM after 48 hrs by propidium iodide staining based flow cytometry (reference value: 63.21%); format: functional
HL-60 [6] = assay: Cell cycle arrest in human HL60 cells assessed as accumulation at S-phase at 0.5 uM after 48 hrs by propidium iodide staining based flow cytometry (reference value: 25.19%); format: functional
HL-60 [7] = assay: Cell cycle arrest in human HL60 cells assessed as accumulation at G2-phase at 0.5 uM after 48 hrs by propidium iodide staining based flow cytometry (reference value: 11.61%); format: functional
HL-60 [8] = assay: Cell cycle arrest in human HL60 cells assessed as accumulation at G1-phase at 1 uM after 48 hrs by propidium iodide staining based flow cytometry (reference value: 63.21%); format: functional
HL-60 [9] = assay: Cell cycle arrest in human HL60 cells assessed as accumulation at S-phase at 1 uM after 48 hrs by propidium iodide staining based flow cytometry (reference value: 25.19%); format: functional
HL-60 [10] = assay: Cell cycle arrest in human HL60 cells assessed as accumulation at G2-phase at 1 uM after 48 hrs by propidium iodide staining based flow cytometry (reference value: 11.61%); format: functional
HL-60 [11] = assay: Induction of apoptosis in human HL60 cells assessed as chromatin condensation at 0.25 to 1 uM after 48 hrs […]; format: functional, cell-based
HL-60 [12] = assay: Induction of apoptosis in human HL60 cells assessed as nuclear fragmentation at 0.25 to 1 uM after 48 hrs by […]; format: functional, cell-based
HL-60 [13] = assay: Induction of apoptosis in human HL60 cells after 48 hrs by Annexin V-FITC/propidium iodide staining based flow cytometry; format: functional, cell-based
Method in brief: (§1)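 HL-60 cells were treated for 48 h with vehicle alone or with 0.25, 0.5 or 1.0 μM. Cells were then stained with FITC-Annexin V and PI and analysed by two-parameter flow cytometry. Quadrants were scored as viable (LL), early apoptotic (LR), late apoptotic/necrotic (UR) and necrotic (UL). Total apoptosis was taken as early plus late.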

HL-60 [14] = assay: Induction of apoptosis in human HL60 cells assessed as live cells at 0.25 uM after 48 hrs by Annexin V-FITC/propidium iodide staining based flow cytometry (reference value: 95.75%); format: functional; method in brief: as §1
HL-60 [15] = assay: Induction of apoptosis in human HL60 cells assessed as early apoptotic cells at 0.25 uM after 48 hrs by Annexin V-FITC/propidium iodide staining based flow cytometry (reference value: 2.66%); format: functional; method in brief: as §1
HL-60 [16] = assay: Induction of apoptosis in human HL60 cells assessed as late apoptotic cells at 0.25 uM after 48 hrs by Annexin V-FITC/propidium iodide staining based flow cytometry (reference value: 1.56%); format: functional; method in brief: as §1
HL-60 [17] = assay: Induction of apoptosis in human HL60 cells assessed as necrotic cells at 0.25 uM after 48 hrs by Annexin V-FITC/propidium iodide staining based flow cytometry (reference value: 0.03%); format: functional; method in brief: as §1
HL-60 [18] = assay: Induction of apoptosis in human HL60 cells assessed as live cells at 0.5 uM after 48 hrs by Annexin V-FITC/propidium iodide staining based flow cytometry (reference value: 95.75%); format: functional; method in brief: as §1
HL-60 [19] = assay: Induction of apoptosis in human HL60 cells assessed as early apoptotic cells at 0.5 uM after 48 hrs by Annexin V-FITC/propidium iodide staining based flow cytometry (reference value: 2.66%); format: functional; method in brief: as §1
HL-60 [20] = assay: Induction of apoptosis in human HL60 cells assessed as late apoptotic cells at 0.5 uM after 48 hrs by Annexin V-FITC/propidium iodide staining based flow cytometry (reference value: 1.56%); format: functional; method in brief: as §1
HL-60 [21] = assay: Induction of apoptosis in human HL60 cells assessed as necrotic cells at 0.5 uM after 48 hrs by Annexin V-FITC/propidium iodide staining based flow cytometry (reference value: 0.03%); format: functional; method in brief: as §1
HL-60 [22] = assay: Induction of apoptosis in human HL60 cells assessed as live cells at 1 uM after 48 hrs by Annexin V-FITC/propidium iodide staining based flow cytometry (reference value: 95.75%); format: functional; method in brief: as §1
HL-60 [23] = assay: Induction of apoptosis in human HL60 cells assessed as early apoptotic cells at 1 uM after 48 hrs by Annexin V-FITC/propidium iodide staining based flow cytometry (reference value: 2.66%); format: functional; method in brief: as §1
HL-60 [24] = assay: Induction of apoptosis in human HL60 cells assessed as late apoptotic cells at 1 uM after 48 hrs by Annexin V-FITC/propidium iodide staining based flow cytometry (reference value: 1.56%); format: functional; method in brief: as §1
HL-60 [25] = assay: Induction of apoptosis in human HL60 cells assessed as necrotic cells at 1 uM after 48 hrs by Annexin V-FITC/propidium iodide staining based flow cytometry (reference value: 0.03%); format: functional; method in brief: as §1
HL-60 [26] = assay: Induction of mitochondrial membrane potential loss in human HL60 cells assessed as cells with intact mitochondrial membrane at 0.25 uM after 48 hrs by JC-1 staining based flow cytometry (reference value: 92.17%); format: functional
HL-60 [27] = assay: Induction of mitochondrial membrane potential loss in human HL60 cells assessed as cells with collapsed mitochondrial membrane potential at 0.25 uM after 48 hrs by JC-1 staining based flow cytometry (reference value: 7.81%); format: functional
HL-60 [28] = assay: Induction of mitochondrial membrane potential loss in human HL60 cells assessed as cells with intact mitochondrial membrane at 0.5 uM after 48 hrs by JC-1 staining based flow cytometry (reference value: 92.17%); format: functional
HL-60 [29] = assay: Induction of mitochondrial membrane potential loss in human HL60 cells assessed as cells with collapsed mitochondrial membrane potential at 0.5 uM after 48 hrs by JC-1 staining based flow cytometry (reference value: 7.81%); format: functional
HL-60 [30] = assay: Induction of mitochondrial membrane potential loss in human HL60 cells assessed as cells with intact mitochondrial membrane at 1 uM after 48 hrs by JC-1 staining based flow cytometry (reference value: 92.17%); format: functional
HL-60 [31] = assay: Induction of mitochondrial membrane potential loss in human HL60 cells assessed as cells with collapsed mitochondrial membrane potential at 1 uM after 48 hrs by JC-1 staining based flow cytometry (reference value: 7.81%); format: functional
HL-60 [32] = assay: Induction of mitochondrial membrane potential loss in human HL60 cells assessed as cells with collapsed mitochondrial membrane potential after 48 hrs by JC-1 staining based flow cytometry; format: functional, cell-based

`COC(=O)[C@H](Cc1ccc(N(CCCl)CCCl)cc1)NC(=O)CCC(=O)OCCCOCCCn1c2c(c3ccccc31)CCN1C(=O)c3ccccc3N(C)C21` (stereo partly specified) gave an IC50 (PC-3) of over 100 µM, an IC50 (HepG2) of 17 µM and an IC50 (THP-1) of 4.05 µM. For the same molecule, the IC50 (HL-60 [1]) was 0.5 µM, the IC50 (PBMC) was over 200 µM and the Activity (HL-60 [2]) was 62.39%. For the same molecule, the Activity (HL-60 [3]) was 24.42%, the Activity (HL-60 [4]) was 13.19% and the Activity (HL-60 [5]) was 58.52%. It also gave an Activity (HL-60 [6]) of 26.28%, an Activity (HL-60 [7]) of 15.19% and an Activity (HL-60 [8]) of 45.83%. For the same molecule, the Activity (HL-60 [9]) was 28.18%, the Activity (HL-60 [10]) was 25.99% and the Activity (HL-60 [11]) was “Active”. For the same molecule, the Activity (HL-60 [12]) was “Active”, the Activity (HL-60 [13]) was “Dose-dependent effect” and the Activity (HL-60 [14]) was 83.31%. It also gave an Activity (HL-60 [15]) of 10.41%, an Activity (HL-60 [16]) of 5.69% and an Activity (HL-60 [17]) of 0.58%. It also gave an Activity (HL-60 [18]) of 53.71%, an Activity (HL-60 [19]) of 40.31% and an Activity (HL-60 [20]) of 5.27%. The Activity (HL-60 [21]) was 0.72%, the Activity (HL-60 [22]) was 34.97% and the Activity (HL-60 [23]) was 57.54%. For the same molecule, the Activity (HL-60 [24]) was 6.7%, the Activity (HL-60 [25]) was 0.79% and the Activity (HL-60 [26]) was 85.67%. It also gave an Activity (HL-60 [27]) of 14.13%, an Activity (HL-60 [28]) of 71.49% and an Activity (HL-60 [29]) of 28.51%. The Activity (HL-60 [30]) was 37.22%, the Activity (HL-60 [31]) was 62.78% and the Activity (HL-60 [32]) was “Dose-dependent effect”.
